According to ChEMBL document CHEMBL3739279, “Fluorinated betulinic acid derivatives and evaluation of their anti-HIV activity” (Bioorg Med Chem Lett, 2016):

Tests used:
[1] = Cytotoxicity against human MT4 cells by cell-titer Glo assay; format: cell-based
Procedure, shortened: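 MT4 cells cultured in parallel with antiviral cultures; viability read by luminescent ATP quantitation (CellTiter-Glo). CC50 = concentration reducing viability by 50%.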

[2] = test system: Human immunodeficiency virus 1; assay: Antiviral activity against HIV-1 NL4-3 infected in MT4 cells assessed inhibition of viral replication measured on day 4 postinfection by ELISA; format: functional, organism-based; settings: Human immunodeficiency virus 1, NL4-3, MT4, 96 h
Procedure, shortened: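 MT4 cells infected with HIV-1 NL4-3 at MOI 0.001 in presence of graded compound concentrations; fresh compound-containing medium added 48 h post-infection to sustain growth. Viral replication read on day 4 by p24 ELISA; EC50 = concentration giving 50% inhibition of replication.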

Row | Structure (SMILES) | EC50 [2] [µM] | CC50 [1] [µM]
1 | C=C(C)[C@@H]1CC[C@]2(C(=O)OCC3CCC(F)(F)CC3)CC[C@]3(C)[C@H](CC[C@@H]4[C@@]5(C)CC[C@H](OC(=O)CC(C)(C)C(=O)O)C(C)(C)[C@@H]5CC[C@]43C)[C@@H]12 | 0.31 | > 6
2 | C=C(C)[C@@H]1CC[C@]2(C(=O)OC)CC[C@]3(C)[C@H](CC[C@@H]4[C@@]5(C)C[C@@H](F)[C@H](OC(=O)CC(C)(C)C(=O)O)C(C)(C)[C@@H]5CC[C@]43C)[C@@H]12 | > 16 | > 16
3 | C=C(C)[C@@H]1CC[C@]2(C(=O)OC)CC[C@]3(C)[C@H](CC[C@@H]4[C@@]5(C)C[C@@H](C(F)(F)F)[C@H](OC(=O)CC(C)(C)C(=O)O)C(C)(C)[C@@H]5CC[C@]43C)[C@@H]12 | > 6 | > 6
4 | C=C(C)[C@@H]1CC[C@]2(C(=O)OCCC3CC3)CC[C@]3(C)[C@H](CC[C@@H]4[C@@]5(C)C[C@@H](F)[C@H](OC(=O)CC(C)(C)C(=O)O)C(C)(C)[C@@H]5CC[C@]43C)[C@@H]12 | 1.1 | > 6

Second part, led by results:

Row | EC50 [2] [µM] | Structure (SMILES) | CC50 [1] [µM]
5 | > 6 | C=C(C)[C@@H]1CC[C@]2(C(=O)O)CC[C@]3(C)[C@H](CC[C@@H]4[C@@]5(C)CC[C@H](OC(=O)C(F)(F)C(F)(F)C(=O)O)C(C)(C)[C@@H]5CC[C@]43C)[C@@H]12 | > 6
6 | 0.097 | C=C(CC(F)(F)F)[C@@H]1CC[C@]2(C(=O)O)CC[C@]3(C)[C@H](CC[C@@H]4[C@@]5(C)CC[C@H](OC(=O)CC(C)(C)C(=O)O)C(C)(C)[C@@H]5CC[C@]43C)[C@@H]12 | > 6
7 | > 17 | C=C(C)[C@@H]1CC[C@]2(C(=O)O)CC[C@]3(C)[C@H](CC[C@@H]4[C@@]5(C)C[C@@H](F)[C@H](OC(=O)CC(C)(C)C(=O)O)C(C)(C)[C@@H]5CC[C@]43C)[C@@H]12 | > 17
8 | 0.075 | C=C(C)[C@@H]1CC[C@]2(C(=O)O)CC[C@]3(C)[C@H](CC[C@@H]4[C@@]5(C)CC[C@H](OC(=O)CC(C)(C)C(=O)O)C(C)(C)[C@@H]5CC[C@]43C)[C@@H]12 [BEVIRIMAT] | > 17
9 | 3 | C=C(C)[C@@H]1CC[C@]2(C(=O)OCCc3cccc(C(F)(F)F)c3)CC[C@]3(C)[C@H](CC[C@@H]4[C@@]5(C)CC[C@H](OC(=O)CC(C)(C)C(=O)O)C(C)(C)[C@@H]5CC[C@]43C)[C@@H]12 | > 5
10 | > 6 | C=C(C)[C@@H]1CC[C@]2(C(=O)O)CC[C@]3(C)[C@H](CC[C@@H]4[C@@]5(C)CC[C@H](OC(=O)C(F)(F)C(F)(F)C(F)(F)C(=O)O)C(C)(C)[C@@H]5CC[C@]43C)[C@@H]12 | > 6
